The subject of assay [1] is Nakaseomyces glabratus. Nature of the assay: Antifungal activity against Candida glabrata ATCC 90030 assessed as inhibition of microbial growth incubated for 24 hrs by broth microdilution method. Format: functional, organism-based. Particulars: for IC50: ATCC 90030, 24 h; for IC90: ATCC 90030, time 24 hrs. In a few lines:
(§1)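 Broth microdilution following CLSI M27-A3 and supplement M27-S4. Pure compounds were tested at 100 down to 0.06 μg mL−1 in a 10-step series, diluted from DMSO (≤1% DMSO final). Fluconazole served as the fungistatic control. Plates were incubated at 37 °C for 24 h and growth was read spectrophotometrically at 530 nm. IC50 and IC90 were taken as 50% and 90% growth inhibition.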
In general terms: In broth dilution the organism is exposed to a series of concentrations in liquid medium.

The subject of assay [2] is Pichia kudriavzevii. Nature of the assay: Antifungal activity against Candida krusei ATCC 6258 assessed as inhibition of microbial growth incubated for 24 hrs by broth microdilution method. Format: functional, organism-based. Conditions: for IC50: ATCC 6258, 24 h; for IC90: ATCC 6258, time 24 hrs. A digest of the protocol: as §1
Assay [3] concerns Pichia kudriavzevii. The assay can be described thus: Antifungal activity against Candida krusei ATCC 6258 assessed as inhibition of microbial growth at 100 to 0.06 ug/ml incubated for 24 hrs by broth microdilution method. Format: functional, organism-based. Particulars: dose 100-0.06 µg/ml.
Assay [4] deals with Nakaseomyces glabratus. The assay can be described thus: Additive antifungal activity against Candida glabrata ATCC 90030 assessed as fractional inhibitory concentration index incubated for 24 hrs in the presence of 3-(beta-D-glucopyranosyloxy)sitosterol by checkerboard assay. Format: functional. In a few lines:
(§2)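 Checkerboard pairing of two compounds serially diluted in Mueller−Hinton broth, incubated for 24 h at 37 °C, with growth read spectrophotometrically at 530 nm. Each FIC is the compound's IC in combination divided by its IC alone, and ΣFIC is the sum of the FIC values. ΣFIC ≤0.5 was taken as synergy, 0.5–4 as no interaction and >4 as antagonism.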

The subject of assay [5] is Nakaseomyces glabratus. Nature of the assay: Selectivity index, ratio of IC50 for antifungal activity against Candida glabrata ATCC 90030 to IC50 for antifungal activity against Candida glabrata ATCC 90030 in the presence of 3-(beta-D-glucopyranosyloxy)sitosterol. Format: functional.
The subject of assay [6] is Pichia kudriavzevii. The assay can be described thus: Antifungal activity against Candida krusei ATCC 6258 assessed as inhibition of microbial growth incubated for 24 hrs in the presence of 3-(beta-D-glucopyranosyloxy)sitosterol by broth microdilution method. Particulars: ATCC 6258, 24 h. Format: functional, organism-based. A digest of the protocol: (§3)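 Checkerboard combination of two compounds, each serially diluted in Mueller−Hinton broth. Ranges were set so that, after adding inoculum, concentrations sat at the range averages. Plates were incubated for 24 h at 37 °C and growth was quantified at 530 nm, as in the single-agent microdilution test. The inhibitory concentration of each compound was determined in combination.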

In assay [7] the test system is Pichia kudriavzevii. The assay can be described thus: Synergistic antifungal activity against Candida krusei ATCC 6258 assessed as fractional inhibitory concentration index incubated for 24 hrs in the presence of 3-(beta-D-glucopyranosyloxy)sitosterol by checkerboard assay. Format: functional. A digest of the protocol:
as §2

For assay [8], the system named is Nakaseomyces glabratus. The assay can be described thus: Antifungal activity against Candida glabrata ATCC 90030 assessed as inhibition of microbial growth incubated for 24 hrs in the presence of 3-(beta-D-glucopyranosyloxy)sitosterol by broth microdilution method. Format: functional, organism-based. Particulars: ATCC 90030, 24 h. In a few lines: as §3

Structures are written as SMILES. Active and inactive are the calls of the source. The rule behind the calls is not given here.

`O=C(O)/C=C/c1c(O)cc(O)c2c(=O)cc(-c3ccc(O)cc3)oc12`: in the assay on Nakaseomyces glabratus [1], the IC50 is 3.9 µg/mL and the IC90 stood at 250 µg/mL. Besides, in the assay with Pichia kudriavzevii [2], the IC50 came out at 125 µg/mL and the IC90 stood at 250 µg/mL.
As to `O=c1cc(-c2ccc(O)c(O)c2)oc2cc(O)cc(O)c12` [LUTEOLIN], in the assay on Pichia kudriavzevii [3], the outcome was inactive. Besides, the IC50 in the assay with Nakaseomyces glabratus [1] was 15 µg/mL.
Regarding `C[C@H]1O[C@@H](c2c(O)cc3oc(-c4ccc(O)cc4)cc(=O)c3c2O)C[C@H](O)[C@H]1O`, the results for the IC50 in the assay on Nakaseomyces glabratus [1] and in the assay on Pichia kudriavzevii [2] were 1000 µg/mL and 250 µg/mL, respectively. The IC90 in the assay with Pichia kudriavzevii [2] amounted to 1000 µg/mL.
`C[C@@H]1O[C@@H](O[C@H]2C(=O)[C@@H](O)[C@H](C)O[C@@H]2c2c(O)cc(O)c3c(=O)cc(-c4ccc(O)c(O)c4)oc23)[C@H](O)[C@H](O)[C@H]1O`: the values for the IC50 in the assay on Nakaseomyces glabratus [1] and in the assay on Pichia kudriavzevii [2] were 60 µg/mL and 100 µg/mL, respectively.
With `O=C(O)c1cc(O)c(O)c(O)c1` [GALLIC ACID], in the assay on Pichia kudriavzevii [3], the result was inactive. Also, in the assay on Nakaseomyces glabratus [1], the IC50 is 60 µg/mL.
For `O=C(O)/C=C/c1c(O)cc2oc(-c3ccc(O)cc3)cc(=O)c2c1O`, the figures for the IC50 in the assay with Nakaseomyces glabratus [1] and in the assay on Pichia kudriavzevii [2] were 3.9 µg/mL and 15 µg/mL, respectively.
In the case of `C[C@@]12Oc3cc4oc(-c5ccc(O)cc5)cc(=O)c4c(O)c3[C@@H](C[C@H](O)[C@H]1O)O2`, in the assay with Nakaseomyces glabratus [1], the IC50 was 7.8 µg/mL and the IC90 was determined as 500 µg/mL. Besides, in the assay with Pichia kudriavzevii [2], the IC50 amounted to 62.5 µg/mL and the IC90 worked out at 250 µg/mL.
Turning to `O=c1c(O)c(-c2ccc(O)c(O)c2)oc2cc(O)cc(O)c12` [QUERCETIN], the IC50 is 60 µg/mL with Nakaseomyces glabratus [1] and 100 µg/mL in the assay on Pichia kudriavzevii [2].
Consider `C[C@H]1O[C@@H](c2c(O)cc(O)c3c(=O)cc(-c4ccc(O)cc4)oc23)C[C@@H](O)[C@@H]1O`, for which, in the assay on Nakaseomyces glabratus [1], the IC50 was 3.9 µg/mL and the IC90 stood at 500 µg/mL. In the assay with Pichia kudriavzevii [2], the IC50 was found to be 7.8 µg/mL and the 90% effect concentration (IC90) amounted to 250 µg/mL.
As for `OC(Cn1cncn1)(Cn1cncn1)c1ccc(F)cc1F` [FLUCONAZOLE], the IC50 was 4 µg/mL with Nakaseomyces glabratus [1] and 16 µg/mL with Pichia kudriavzevii [2].
`C[C@@H]1O[C@@H](O[C@H]2C(=O)[C@@H](O)[C@H](C)O[C@@H]2c2c(O)cc3oc(-c4ccc(O)c(O)c4)cc(=O)c3c2O)[C@H](O)[C@H](O)[C@H]1O`: in the assay with Pichia kudriavzevii [3], the result was inactive. For the same compound, the IC50 in the assay on Nakaseomyces glabratus [1] was 100 µg/mL.
As for `CCOC(=O)c1cc(O)c(O)c(O)c1` [ETHYLGALLATE], the figures for the “fractional inhibitory concentration index (FICI)” value in the assay on Nakaseomyces glabratus [4] and with Pichia kudriavzevii [7] were 0.5 and 0.1, respectively. In addition, in the assay on Nakaseomyces glabratus [5], the “Ratio IC50” value is listed as 100. The IC50 in the assay on Pichia kudriavzevii [6] is 1 µg/mL; in the assay with Nakaseomyces glabratus [1], 15 µg/mL; in the assay with Nakaseomyces glabratus [8], 2.5 µg/mL; in the assay on Pichia kudriavzevii [2], 15 µg/mL.

Usually IC50 stands for the concentration that inhibits the measured activity by half. By IC90 is commonly meant the point of the concentration-response curve where the effect stands at 90%.

(Values after ChEMBL document CHEMBL5244225, “Bioassay-Guided Isolation of Fungistatic Compounds from Mimosa caesalpiniifolia Leaves” (J Nat Prod, 2019).)
